Data published in ChEMBL document CHEMBL3813596, “Conformational Constraint of the Glycerol Moiety of Lysophosphatidylserine Affords Compounds with Receptor Subtype Selectivity” (J Med Chem, 2016).
The source made the active and inactive calls. The rule behind the calls is not given here.

Legend:
[1] = target: Probable G-protein coupled receptor 34 (Mus musculus, UniProt Q9R1K6); assay: (§1) Agonist activity at mouse GPR34 expressed in HEK293A cells cotransfected with chimeric Galphaq/il after 1.5 hrs by alkaline phosphatase tagged-TGFalpha shedding assay; type: cell-based, HEK293-A
[2] = target: Putative P2Y purinoceptor 10 (Mus musculus) (UniProt Q8BFU7); assay: (§2) Agonist activity at mouse P2Y10 receptor expressed in HEK293A cells after 1.5 hrs by alkaline phosphatase tagged-TGFalpha shedding assay; type: cell-based; conditions: HEK293-A
Method in brief: (§3)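 Transient transfection of HEK293 cells with AP-TGFα plus the mouse receptor. For GPR34, HEK293A cells also got a chimeric Gαq/i1 subunit; P2Y10 was run in HEK293A and GPR174 in HEK293FT. Cells were seeded 24 h post-transfection in 5 mM HEPES (pH 7.4) HBSS onto serial 3.2-fold compound dilutions (top final 32 μM or lower, limited by mock-cell signal). Ki16425 was present, and incubation ran 1.5 h.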

[3] = target: Putative P2Y purinoceptor 10 (Mus musculus, UniProt Q8BFU7); assay: as §2; type: cell-based, HEK293-A; method in brief: as §3
[4] = target: Putative P2Y purinoceptor 10 (Mus musculus) (UniProt Q8BFU7); assay: Intrinsic activity at mouse P2Y10 receptor expressed in HEK293A cells after 1.5 hrs by alkaline phosphatase tagged-TGFalpha shedding assay relative to diF-C3-ph-o-O-C11; type: cell-based; conditions: HEK293-A
Method in brief: (§4)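 It is a dimensionless estimate of agonist activity. The GPR34 assay used HEK293A cells with chimeric Gαq/i1 and a 1.5 h incubation; the P2Y10 assay used HEK293A cells.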

[5] = target: Probable G-protein coupled receptor 34 (Mus musculus) (UniProt Q9R1K6); assay: as §1; type: cell-based; conditions: HEK293-A
[6] = target: Probable G-protein coupled receptor 34 (Mus musculus) (UniProt Q9R1K6); assay: Intrinsic activity at mouse GPR34 expressed in HEK293A cells cotransfected with chimeric Galphaq/il after 1.5 hrs by alkaline phosphatase tagged-TGFalpha shedding assay relative to O-(Hydroxy(((2R,3R)-2-(((3-(2-((3-phenoxybenzyl)oxy)phenyl)-propanoyl)oxy)methyl)tetrahydro-2H-pyran-3-yl)oxy)phosphoryl)-L-serine; type: cell-based; conditions: HEK293-A; method in brief: as §4
[7] = target: Probable G-protein coupled receptor 174 (Mus musculus) (UniProt Q3U507); assay: Agonist activity at mouse GPR174 expressed in HEK293FT cells after 1.5 hrs by alkaline phosphatase tagged-TGFalpha shedding assay; type: cell-based; method in brief: as §3
[8] = target: Putative P2Y purinoceptor 10 (Mus musculus) (UniProt Q8BFU7); assay: Agonist activity at mouse P2Y10 receptor expressed in rat McA-RH7777 cells assessed as induction of actin stress fiber formation at 100 nM after 30 mins by Alexa fluor 594-labelled phalloidin/DAPI staining based fluorescence microscopy; type: cell-based
Method in brief: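 McA-RH7777 rat hepatoma cells stably expressing mouse P2Y10, or mock-infected, seeded on collagen I at 2.5 × 10^4 cells/well, grown 24 h in 10% FBS DMEM. Serum-starved 1 h in 0.01% BSA DMEM, stimulated 30 min. Fixed in 4% paraformaldehyde, Triton X-100 permeabilised, stained 1 h with Alexa 594-phalloidin (1.5 μg/mL) and DAPI (1 μg/mL). Scored by fluorescence imaging.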

Probable G-protein coupled receptor 174 (Mus musculus), sequence (Q3U507 whole entry): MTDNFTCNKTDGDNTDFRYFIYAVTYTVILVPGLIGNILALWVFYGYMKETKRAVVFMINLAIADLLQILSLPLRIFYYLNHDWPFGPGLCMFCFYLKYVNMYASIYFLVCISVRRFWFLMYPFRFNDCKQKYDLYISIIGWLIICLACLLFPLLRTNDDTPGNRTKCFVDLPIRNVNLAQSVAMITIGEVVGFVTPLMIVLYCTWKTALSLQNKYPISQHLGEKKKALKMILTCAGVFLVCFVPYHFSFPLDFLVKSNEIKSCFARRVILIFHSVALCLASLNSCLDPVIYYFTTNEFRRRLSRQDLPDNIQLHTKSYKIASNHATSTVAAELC
Putative P2Y purinoceptor 10, sequence (Q8BFU7 whole entry): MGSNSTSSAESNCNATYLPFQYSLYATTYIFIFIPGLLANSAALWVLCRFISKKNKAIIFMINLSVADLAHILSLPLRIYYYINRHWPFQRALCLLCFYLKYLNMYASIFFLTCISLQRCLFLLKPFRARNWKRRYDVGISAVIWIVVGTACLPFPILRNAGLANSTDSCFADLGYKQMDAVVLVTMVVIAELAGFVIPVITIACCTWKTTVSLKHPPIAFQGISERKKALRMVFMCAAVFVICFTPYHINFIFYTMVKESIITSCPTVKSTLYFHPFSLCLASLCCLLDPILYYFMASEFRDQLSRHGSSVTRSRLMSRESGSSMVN
Putative P2Y purinoceptor 10 (Mus musculus), sequence (Q8BFU7 whole entry): as above
Probable G-protein coupled receptor 34, sequence (Q9R1K6 whole entry): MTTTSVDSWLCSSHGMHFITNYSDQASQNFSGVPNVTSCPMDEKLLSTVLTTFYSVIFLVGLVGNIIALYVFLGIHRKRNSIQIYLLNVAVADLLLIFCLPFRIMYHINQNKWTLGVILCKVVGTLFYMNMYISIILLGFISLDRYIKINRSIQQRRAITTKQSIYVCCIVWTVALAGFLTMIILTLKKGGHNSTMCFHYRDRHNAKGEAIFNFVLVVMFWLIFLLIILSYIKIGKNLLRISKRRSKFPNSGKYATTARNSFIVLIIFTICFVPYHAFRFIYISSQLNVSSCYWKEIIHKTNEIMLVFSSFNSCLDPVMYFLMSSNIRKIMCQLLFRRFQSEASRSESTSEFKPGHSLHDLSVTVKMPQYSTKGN
Probable G-protein coupled receptor 34 (Mus musculus), sequence (Q9R1K6 whole entry): as above

| EC50 ([1]; read-out: EC50) | Emax [2] | EC50 ([3]; read-out: EC50) | Intrinsic activity [4] | Emax [5] | Intrinsic activity [6] | Activity [7] | EC50 ([3]; hek293-a) | EC50 ([1]; hek293-a) | pEC50 [5] | Compound | Activity [8] |
| --- | --- | --- | --- | --- | --- | --- | --- | --- | --- | --- | --- |
| 560 nM | inactive | > 1000 nM | inactive |  |  |  |  |  |  | CCCCCCCC/C=C\CCCCCCCC(=O)O[C@@H]1C=CCO[C@@H]1COP(=O)(O)OC[C@H](N)C(=O)O |  |
| 640 nM | 7.5% | 610 nM | 0.002 | 5.3% | 0.082 | inactive |  |  |  | CCCCCCCCCCCOc1ccccc1CCC(=O)OC[C@H]1OCCC[C@@H]1OP(=O)(O)OC[C@H](N)C(=O)O |  |
| > 1000 nM | inactive | > 1000 nM | inactive | inactive | inactive |  |  |  |  | CCCCCCCCCCCOc1ccccc1CCC(=O)O[C@@H]1C=CCO[C@@H]1COP(=O)(O)OCC(N)C(=O)O (single isomer, unassigned) |  |
| 110 nM | 10.6% | 470 nM | 0.0038 | 5.2% | 0.41 | inactive |  |  |  | CCCCCCCCCCCOc1ccccc1CCC(=O)OC[C@H]1OCCC[C@H]1OP(=O)(O)OC[C@H](N)C(=O)O |  |
| > 1000 nM | 11.5% | 450 nM | 0.004 | inactive | inactive |  |  |  |  | CCCCCCCC/C=C\CCCCCCCC(=O)OC[C@@H]1OCC=C[C@H]1OP(=O)(O)OC[C@@H](N)C(=O)O (single isomer, unassigned) |  |
| 600 nM | inactive | > 1000 nM | inactive | 12.4% | 0.2 |  |  |  |  | N[C@@H](COP(=O)(O)O[C@@H]1C=CCO[C@@H]1COC(=O)CCc1ccccc1OCc1cccc(Oc2ccccc2)c1)C(=O)O |  |
|  | inactive | > 1000 nM | inactive | inactive | inactive |  |  | Not Active | inactive | CCCCCCCCCCCOc1ccccc1CCC(=O)O[C@H]1C=CCO[C@@H]1COP(=O)(O)OCC(N)C(=O)O (single isomer, unassigned) |  |
|  | inactive | > 1000 nM | inactive |  |  |  |  | Not Active |  | CCCCCCCC/C=C\CCCCCCCC(=O)O[C@H]1C=CCO[C@@H]1COP(=O)(O)OC[C@H](N)C(=O)O |  |
| > 1000 nM | inactive | > 1000 nM | inactive | inactive | inactive |  |  |  |  | CCCCCCCC/C=C\CCCCCCCC(=O)OC[C@@H]1OCC=C[C@@H]1OP(=O)(O)OC[C@@H](N)C(=O)O (single isomer, unassigned) |  |
| 510 nM | 12.4% | 42 nM | 0.05 |  |  |  |  |  |  | CCCCCCCCCCCOc1ccccc1CCC(=O)OC[C@H]1OCC=C[C@H]1OP(=O)(O)OC[C@H](N)C(=O)O | Active |
|  | 7.2% | 290 nM | 0.0098 | < 3% | inactive | inactive |  | Not Active | inactive | CCCCCCCCCCCOc1ccccc1CCC(=O)O[C@H]1CCCO[C@@H]1COP(=O)(O)OCC(N)C(=O)O (single isomer, unassigned) |  |
| > 1000 nM | inactive | > 1000 nM | inactive | inactive | inactive | inactive |  |  |  | CCCCCCCCCCCOc1ccccc1CCC(=O)O[C@@H]1CCCO[C@@H]1COP(=O)(O)OCC(N)C(=O)O (single isomer, unassigned) |  |
|  | 7.6% | 17 nM | 0.071 |  |  |  |  | Not Active |  | CCCCCCCCCCCOc1ccccc1CCC(=O)OC[C@H]1OCC=C[C@@H]1OP(=O)(O)OC[C@H](N)C(=O)O | Active |

Further lines, the compound ahead of its results:

| Compound | EC50 ([1]; read-out: EC50) | Emax [2] | EC50 ([3]; read-out: EC50) | Intrinsic activity [4] | Emax [5] | Intrinsic activity [6] | Activity [7] | EC50 ([3]; hek293-a) | EC50 ([1]; hek293-a) | pEC50 [5] | Activity [8] |
| --- | --- | --- | --- | --- | --- | --- | --- | --- | --- | --- | --- |
| N[C@@H](COP(=O)(O)O[C@H]1C=CCO[C@@H]1COC(=O)CCc1ccccc1OCc1cccc(Oc2ccccc2)c1)C(=O)O | 460 nM | 11.5% | 330 nM | 0.0053 | 11.7% | 0.25 |  |  |  |  |  |
| CCCCCCCC/C=C\CCCCCCCC(=O)OC[C@@H]1OCCC[C@@H]1OP(=O)(O)OC[C@@H](N)C(=O)O (single isomer, unassigned) | 210 nM |  |  |  | 11.1% | 0.53 | inactive | Not Active |  |  |  |
| N[C@@H](COP(=O)(O)O[C@@H]1CCCO[C@@H]1COC(=O)CCc1ccc(OCc2cccc(Oc3ccccc3)c2)cc1)C(=O)O |  | inactive | > 1000 nM | inactive |  |  |  |  | Not Active |  |  |
| N[C@@H](COP(=O)(O)OC[C@H]1OCC=C[C@H]1OC(=O)CCc1ccccc1OCc1cccc(Oc2ccccc2)c1)C(=O)O | 180 nM | inactive | > 1000 nM | inactive | 16.5% | 0.86 |  |  |  |  |  |
| N[C@@H](COP(=O)(O)OC[C@H]1OCCC[C@@H]1OC(=O)CCc1ccccc1OCc1cccc(Oc2ccccc2)c1)C(=O)O | > 1000 nM | inactive | > 1000 nM | inactive | inactive | inactive | inactive |  |  |  |  |
| CCCCCCCCCCCOc1ccccc1CCC(=O)OCc1ccccc1OP(=O)(O)OC[C@H](N)C(=O)O | 700 nM | 5.8% | 45 nM | 0.02 | 5.9% | 0.2 |  |  |  |  | Active |
| N[C@@H](COP(=O)(O)OC[C@H]1OCCC[C@H]1OC(=O)CCc1cccc(OCc2cccc(Oc3ccccc3)c2)c1)C(=O)O |  | inactive | > 1000 nM | inactive |  |  |  |  | Not Active |  |  |
| CCCCCCCC/C=C\CCCCCCCC(=O)O[C@H]1CCCO[C@@H]1COP(=O)(O)OC[C@H](N)C(=O)O |  |  |  |  |  |  | inactive | Not Active | Not Active |  |  |
| CCCCCCCCCCCOc1ccccc1CCC(=O)OCc1cccc(OP(=O)(O)OC[C@H](N)C(=O)O)c1 |  | 10.8% | 6.7 nM | 0.23 |  |  |  |  | Not Active |  | Active |
| CCCCCCCCCCCOc1ccccc1CCC(=O)OCc1ccc(OP(=O)(O)OC[C@H](N)C(=O)O)cc1 |  | inactive | > 1000 nM | inactive |  |  |  |  | Not Active |  | inactive |
| CCCCCCCC/C=C\CCCCCCCC(=O)OC[C@@H](O)COP(=O)(O)OC[C@H](N)C(=O)O |  | 12.5% | 25 nM | 0.073 | 9.5% | 0.33 |  |  |  |  | Active |
| N[C@@H](COP(=O)(O)O[C@@H]1CCCO[C@@H]1COC(=O)CCc1cccc(OCc2cccc(Oc3ccccc3)c2)c1)C(=O)O | > 1000 nM | inactive | > 1000 nM | inactive | inactive | inactive |  |  |  |  |  |
| N[C@@H](COP(=O)(O)OC[C@H]1OCC=C[C@@H]1OC(=O)CCc1ccccc1OCc1cccc(Oc2ccccc2)c1)C(=O)O | > 1000 nM | inactive | > 1000 nM | inactive | inactive | inactive |  |  |  |  |  |
| N[C@@H](COP(=O)(O)OC[C@H]1OCCC[C@H]1OC(=O)CCc1ccc(OCc2cccc(Oc3ccccc3)c2)cc1)C(=O)O | > 1000 nM | inactive | > 1000 nM | inactive | inactive | inactive |  |  |  |  |  |
| N[C@@H](COP(=O)(O)O[C@H]1CCCO[C@@H]1COC(=O)CCc1ccccc1OCc1cccc(Oc2ccccc2)c1)C(=O)O | 340 nM | inactive | > 1000 nM | inactive | 9.8% | 0.24 | inactive |  |  |  |  |
| CCCCCCCC/C=C\CCCCCCCC(=O)O[C@@H]1CCCO[C@@H]1COP(=O)(O)OC[C@H](N)C(=O)O | > 1000 nM |  | > 1000 nM |  |  |  | inactive |  |  |  |  |
| CCCCCCCC/C=C\CCCCCCCC(=O)OC[C@@H]1OCCC[C@H]1OP(=O)(O)OC[C@@H](N)C(=O)O (single isomer, unassigned) | 100 nM |  | 450 nM |  | 8.7% | 1.03 | inactive |  |  |  |  |
